# Measurements collected from several papers.
# Protocols differ between the studies behind these lines.
# Effect on: metabolic stability
# Species: human
Structure (SMILES),test system,setting,quantity,value
O=C(O)Cc1ccccc1Nc1c(Cl)cccc1Cl,hepatocytes,"0.5 µM, pH 7.4",hepatocyte CLint,98.2 µL/min/10⁶ cells
CC(C)C[C@H](NC(=O)[C@@H]1COCCCCCC(=O)N2C[C@H](F)C[C@H]2C(=O)N1)C(=O)[C@@]1(C)CO1,liver microsomes,"2 µM, 1 h",scaled CLint,32.4 mL/min/kg
CCC(CC)COC(=O)[C@H](C)N[P@@](=O)(OC[C@@H]1C[C@@H](O)[C@H](n2cnc3c(N)ncnc32)O1)Oc1ccccc1,liver microsomes,1 µM,microsomal CLint,2610 µL/min/mg
COc1ccc([C@@H]2Sc3ccccc3N(CCN(C)C)C(=O)[C@@H]2OC(C)=O)cc1,liver microsomes,,microsomal CLint,26 µL/min/mg
NC(=O)N1c2ccccc2C=Cc2ccccc21,liver microsomes,1 µM,microsomal CLint,< 3 µL/min/mg
Cn1nc2c(=O)n(C3CC3)ccc2c1[C@](O)(c1cnc(C(F)(F)F)c(Cl)c1)C(F)(F)F,hepatocytes,"0.5 µM, pH 7.4",hepatocyte CLint,0.5 µL/min/10⁶ cells
CCOc1ccc2ccc(=O)oc2c1,hepatocytes,1 µM,hepatocyte CLint,60.6 µL/min/10⁶ cells
CC(C)C[C@H](NC(=O)[C@@H]1COCCCCCC(=O)N2CC[C@H]2C(=O)N1)C(=O)[C@@]1(C)CO1,liver microsomes,"2 µM, 1 h",scaled CLint,29 mL/min/kg
CC[N+]1(C)CCN(c2ccc(C(=O)Nc3cccc(C)n3)cc2)CC1,liver microsomes,,microsomal CLint,< 3 µL/min/mg
Cn1nc2c(=O)n(C3CC3)cnc2c1[C@](O)(c1cnc(C(F)(F)F)c(Cl)c1)C(F)(F)F,hepatocytes,"0.5 µM, pH 7.4",hepatocyte CLint,0.5 µL/min/10⁶ cells
Nc1ncnc2c1ncn2[C@@H]1O[C@H](CO)C[C@H]1O,liver microsomes,1 µM,microsomal CLint,142 µL/min/mg
C[C@]1(C(=O)[C@H](CC2=CCCC2)NC(=O)[C@@H]2COCCCCCC(=O)N3C[C@H](F)C[C@H]3C(=O)N2)CO1,liver microsomes,"2 µM, 1 h",scaled CLint,150 mL/min/kg
CCN(CCN)c1ccc(Nc2cc(NC3CC3)n3ncc(C#N)c3n2)cc1-n1cnnc1,liver microsomes,,scaled CLint,< 6.8 mL/min/kg
Cn1c(=O)c2c(ncn2C)n(C)c1=O,hepatocytes,"0.5 µM, pH 7.4",hepatocyte CLint,1.85 µL/min/10⁶ cells
C[C@]1(C(=O)[C@H](Cc2ccccc2)NC(=O)[C@@H]2Cc3ccc(cc3)OCCCCCCCC(=O)N3CCC[C@H]3C(=O)N2)CO1,liver microsomes,"2 µM, 1 h",scaled CLint,927 mL/min/kg
Cn1nc2c(=O)n(C3CC3)ncc2c1[C@](O)(c1cnc(C(F)(F)F)c(Cl)c1)C(F)(F)F,hepatocytes,"0.5 µM, pH 7.4",hepatocyte CLint,< 0.5 µL/min/10⁶ cells
O=C(O)Cc1ccccc1Nc1c(Cl)cccc1Cl,liver microsomes,,scaled CLint,174 mL/min/kg
Cn1nc2c(=O)n(C3CC3)nc(C3CC3)c2c1Cc1ccc(C(F)(F)F)c(F)c1,liver microsomes,"0.5 µM, pH 7.4",microsomal CLint,4.6 µL/min/mg
O=C1CC[C@H](N2Cc3cc(N4CCN(CC5CCN(c6ccc([C@@H]7c8ccc(O)cc8CC[C@@H]7c7ccccc7)cc6)CC5)CC4)ccc3C2=O)C(=O)N1,hepatocytes,1 µM,hepatocyte CLint,13 µL/min/10⁶ cells
